Reference: the RNAGym collection of RNA variant scans (doi:10.1126/science.aae0568)
This sample holds only a part of the variants without activity.

B1: tRNA (parent)
chain: GUUCCGUUGGCGUAAUGGUAACGCGUCUCCCUCCUAAGGAGAAGACUGCGGGUUCGAGUCCCGUACGGAACG

Variants of: B1
Experiment: yeast fitness relative to wild type (ratio to wild type); higher = fitter; tRNA-Arg(CCU), competitive growth, 37 C, YPD
How it was run: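 For this measurement, the tRNA-Arg(CCU) gene was varied by chemical synthesis at a 3% per-site mutation rate across 69 sites, and each variant was placed at the native genomic locus in Saccharomyces cerevisiae. The pooled strains went through a 24-hour competition in YPD at 37°C in six parallel replicates, with amplicons from start and end populations read by 100-nucleotide paired-end sequencing. Darwinian fitness relative to wild type followed from the change in each genotype's frequency. Genotypes needed ≥ 100 starting reads, and estimates < 0.5 were set to 0.5.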
Work on GUUCCGUUGGCGUAAUGGUAACGCGUCUCCCUCCUAAGAAGUAGACUGCGGGUUCGAGUCCCGUACGGAACG [G39A A42U] yielded a yeast fitness of 0.767.
Variant GUUCCGUUGGCGUAAUGGUAACGCGUCUCCCUCCUAAGCAGAAGACUGCGGGUUCGAGUCCCGUAUGGAACG [G39C C66U] has a yeast fitness of 0.633.
In the case of GUUCCGUUGGCGUAAUGGUAACGCGUCUCCCUCCUAAGCAGAUGACUGCGGGUUCGAGUCCCGUACGGUACG [G39C A43U A69U], the yeast fitness is reported as 0.736.
In the case of GUUCCGUUGGCGUAAUGGUAACGCGUCUCCCUCCUAAGCAGAAGACUCCGGGUUCGAGUCCCGUACGGCACG [G39C G48C A69C], the yeast fitness is reported as 0.57.
In the case of GUUCCGUUGGCGUAAUGGUAACGCGUCUCCCUCCUAAGCAGAGCUCUGGGGGUUCGAGUCCCGUACCGAACG [G39C A43G G44C A45U C49G G67C], the yeast fitness is reported as 0.558.
GUUCCGUUGGCGUAAUGGUAACGCGUCUCCCUCCUAAGAAGAAGACUGCGGAUUCGAGUCCCGUACGGAACG [G39A G52A] showed a yeast fitness of 0.759.
In the case of GUUCCGUUGGCGUAAUGGUAACGCGUCUCCCUCCUAAGAAGAAGACUACGGGUUCGUGUCCCGUACGGAACG [G39A G48A A57U], the yeast fitness is reported as ≤ 0.5.
Variant GUUCCGUUGGCGUAAUGGUAACGCGUCUCCCUCCUAAGAAGAAGAAUGCGGGUUCGAGUGUCGUACGGAACG [G39A C46A C60G C61U] has a yeast fitness of 0.512.
Variant GUUCCGUUGGCGUAAUGGUAACGCGUCUCCCUCCUAAGAAGAAGACUGCGGGUUCGAGUCCCGUAUGGAACG [G39A C66U] has a yeast fitness of 0.797.
Work on GUUCCGUUGGCGUAAUGGUAACGCGUCUCCCUCCUAAGCAGAAGACUGCGGGUUAGAGUCCCGUACGGAACG [G39C C55A] yielded a yeast fitness of 0.643.
With GUUCCGUUGGCGUAAUGGUAACGCGUCUCCCUCCUAAGCAGAAGAAUGCGGGUUCGAGUGCCGUACGGAACG [G39C C46A C60G] the yeast fitness was ≤ 0.5.
In the case of GUUCCGUUGGCGUAAUGGUAACGCGUCUCCCUCCUAAGAAGAAGACUGCGGGUUCGAGUCCCGUACAGAACG [G39A G67A], the yeast fitness is reported as 0.769.
GUUCCGUUGGCGUAAUGGUAACGCGUCUCCCUCCUAAGCAGAAGACUGCGGGUUCGAAUCCCGUACGGAACG [G39C G58A] gave a yeast fitness of 0.876.
For GUUCCGUUGGCGUAAUGGUAACGCGUCUCCCUCCUAAGAAGAAGACUGCGGGAUCGAGUCCGGUAUGGAACG [G39A U53A C62G C66U], the yeast fitness was ≤ 0.5.
For GUUCCGUUGGCGUAAUGGUAACGCGUCUCCCUCCUAAGCAGAAGACUGCGGGUUCGUGUCCCGUACGGAACG [G39C A57U], the yeast fitness was 0.682.
In the case of GUUCCGUUGGCGUAAUGGUAACGCGUCUCCCUCCUAAGCAGAAGACUGCGGGUUCGGGUCCCGUACGGAACG [G39C A57G], the yeast fitness is reported as 0.705.
In the case of GUUCCGUUGGCGUAAUGGUAACGCGUCUCCCUCCUAAGCAGAAGACUGCGGAUUCGAGUCCCGUACGGAACG [G39C G52A], the yeast fitness is reported as 0.76.
Variant GUUCCGUUGGCGUAAUGGUAACGCGUCUCCCUCCUAAGCAGAAGACUGCGGGUUCCAGUCCCGUACGGAACG [G39C G56C] has a yeast fitness of 0.553.
Variant GUUCCGUUGGCGUAAUGGUAACGCGUCUCCCUCCUAAGCAGAAGACUGAGGGUUCGAGUCCCGUACGGAACG [G39C C49A] has a yeast fitness of 0.664.
In the case of GUUCCGUUGGCGUAAUGGUAACGCGUCUCCCUCCUAAGCAGAAGACUGCGGGUUCGAGUCCUGUACGGAACG [G39C C62U], the yeast fitness is reported as 0.776.
GUUCCGUUGGCGUAAUGGUAACGCGUCUCCCUCCUAAGCAGAAGAUUGCGGGUUCGAGUCCCGUACGGAACG [G39C C46U] showed a yeast fitness of 0.98.
Variant GUUCCGUUGGCGUAAUGGUAACGCGUCUCCCUCCUAAGAAGAAGCCUGCGGGUUCGAGUCCCGUACGGCACG [G39A A45C A69C] has a yeast fitness of 0.804.
GUUCCGUUGGCGUAAUGGUAACGCGUCUCCCUCCUAAGAAGAAGCCUGCGGGUUCGAGUCCCGUACGGAACG [G39A A45C] showed a yeast fitness of 1.03.
With GUUCCGUUGGCGUAAUGGUAACGCGUCUCCCUCCUAAGAAGAAGACUGCAGGUUCGAGUCCCGUAUGGAACG [G39A G50A C66U] the yeast fitness was ≤ 0.5.
With GUUCCGUUGGCGUAAUGGUAACGCGUCUCCCUCCUAAGCAGAAGACUCCGGGUUCGAGUCCCCUAGGGAACG [G39C G48C G63C C66G] the yeast fitness was ≤ 0.5.
With GUUCCGUUGGCGUAAUGGUAACGCGUCUCCCUCCUAAGAAGAAGACUGCGGGUUCGAGUCCCGUUCGGAACG [G39A A65U] the yeast fitness was 0.791.
In the case of GUUCCGUUGGCGUAAUGGUAACGCGUCUCCCUCCUAAGAAGAAGACAGUGGGUACGAGUCCCGUACGGAACG [G39A U47A C49U U54A], the yeast fitness is reported as ≤ 0.5.
GUUCCGUUGGCGUAAUGGUAACGCGUCUCCCUCCUAAGAAGAAGACUGUGGGUUCGAGUCCCGUACGGAACG [G39A C49U] showed a yeast fitness of 0.842.
With GUUCCGUUGGCGUAAUGGUAACGCGUCUCCCUCCUAAGAAGAAGACUGCGAGAUCGAGUCCCCUACGGAACG [G39A G51A U53A G63C] the yeast fitness was ≤ 0.5.
For GUUCCGUUGGCGUAAUGGUAACGCGUCUCCCUCCUAAGCAGAAGACUGCGCGUUCGAGUCCCGUACGGAACG [G39C G51C], the yeast fitness was 0.568.
Variant GUUCCGUUGGCGUAAUGGUAACGCGUCUCCCUCCUAAGAAGAAGACUGCGGGUUCGACUCCCGUACGGUACG [G39A G58C A69U] has a yeast fitness of 0.773.
With GUUCCGUUGGCGUAAUGGUAACGCGUCUCCCUCCUAAGAAGACGACUGCGGGUUCGAGUCCCGUACGGAACG [G39A A43C] the yeast fitness was 0.796.
In the case of GUUCCGUUGGCGUAAUGGUAACGCGUCUCCCUCCUAAGCAGUAGACUGCGGGUUCGAGUGCUGUACCGAACG [G39C A42U C60G C62U G67C], the yeast fitness is reported as ≤ 0.5.
In the case of GUUCCGUUGGCGUAAUGGUAACGCGUCUCCCUCCUAAGAAGAAGACUGCGGGUUCGAGUCCCAUACGGAACG [G39A G63A], the yeast fitness is reported as 0.945.
GUUCCGUUGGCGUAAUGGUAACGCGUCUCCCUCCUAAGAAGAAGACUGCGGGUCCGAGUCCCGUACGGAACG [G39A U54C] showed a yeast fitness of 0.945.
In the case of GUUCCGUUGGCGUAAUGGUAACGCGUCUCCCUCCUAAGAAGAAAACUGCAGGUUCGAGUCCCCUACGGAACG [G39A G44A G50A G63C], the yeast fitness is reported as ≤ 0.5.
For GUUCCGUUGGCGUAAUGGUAACGCGUCUCCCUCCUAAGCAGAAGACUGGCGGUUCGAGUCCCGUACGGAACG [G39C C49G G50C], the yeast fitness was ≤ 0.5.
In the case of GUUCCGUUGGCGUAAUGGUAACGCGUCUCCCUCCUAAGCAGGAGACUGCGGGUUCGAGUCCCGUACGGAACG [G39C A42G], the yeast fitness is reported as 0.653.
